Data reported in the array DNA melting data of Ke et al. (doi:10.1101/2024.01.08.574731).

Assays:
[1] = folding enthalpy; higher = less favourable; fluorescence melt of hairpins on a sequencing array, two-state fit; conditions: sodium 0.088 M
In short: (§1)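 Two-state fits, bootstrapped, provided melting temperature and folding enthalpy from Cy3 fluorescence normalised to pre-quench Cy3 and to control constructs. Library hairpins with annealed Cy3 and quencher oligos were imaged on a sequenced MiSeq flow cell in 50 mM Na-HEPES pH 8.0, 25 mM NaCl, at 2.5 °C intervals up to 60 °C. Four replicates were combined with inverse-variance weighting. A 9.35 °C upward shift was applied to fitted temperatures to match UV melts.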

[2] = melting temperature; fluorescence melt of hairpins on a sequencing array, two-state fit, raised by 9.35 °C to match UV melts; conditions: sodium 0.088 M
In short: as §1

| Sequence | folding enthalpy [1] [kcal/mol] | Tm [2] [°C] |
| --- | --- | --- |
| GACCGAGGAAACTTGGTC ((((.((....)).)))) | -32.5 | 50.1 |
| GACCGCGAAAGCGAGTC ((((((....))).))) | -20 | 64.1 |
| GACCGCGAAAGCGATGTC ((((((....)))..))) | -14.9 | 44.3 |
| GACCGCGAAAGCGCTGTC ((((((....)))..))) | -14.3 | 39 |
| GACCGGGGAAACCCGGCC (.(((((....))))).) | -11.2 | 50.4 |
| GACCTACCGAAAGGTGTC (((..(((....)))))) | -18 | 30.8 |
| GACCTACGAAAGTAGTC (((.(((....)))))) | -17.3 | 42.1 |
| GACCTAGAAATAGGTC ((((((....)))))) | -35.6 | 51.3 |
| GACCTCGGAAACGAAGTC (((.(((....))).))) | -24.9 | 34.7 |
| GACCTCGGAAACGAGACC (..((((....))))..) | -11.8 | 26.1 |
| GACCTCGGAAACGAGATC ((.((((....)))).)) | -20.3 | 40.5 |
| GACCTGGGAAACCAGATC ((.((((....)))).)) | -22.5 | 36.1 |
| GACCTGGGAAACTAGGTC (((((.(....).))))) | -42.5 | 50.1 |
| GACCTTCCGAAAGGAGTC (((..(((....)))))) | -11.8 | 26.4 |
| GACCTTGGAAACGAGGTC (((((.(....).))))) | -38.9 | 50.9 |
| GACGAACGAAAGTTGTC (((.(((....)))))) | -25.8 | 44.9 |
| GACGAAGAAATTCGTC ((((((....)))))) | -34.1 | 53.8 |
| GACGAAGGAAACTTCATC ((.((((....)))).)) | -14.7 | 26.9 |
| GACGAAGGAAACTTCGCC (.(((((....))))).) | -16.8 | 43.7 |
| GACGAAGGAAACTTCGTC (((((((....))))))) | -43.9 | 63.5 |
| GACGACACGAAAGTGGTC (((..(((....)))))) | -15.3 | 41.2 |
| GACGACCGAAAGGTAGTC (((.(((....))).))) | -38.6 | 57.7 |
| GACGACCGAAAGGTGTC (((.(((....)))))) | -26.5 | 52.2 |

| Sequence | folding enthalpy [1] [kcal/mol] | Tm [2] [°C] |
| --- | --- | --- |
| GACGACGAAAGTCAGTC ((((((....))).))) | -24.9 | 54.1 |
| GACGACGAAAGTCCGGTC ((((((....)))..))) | -18 | 39.3 |
| GACGACGAAAGTCTTGTC ((((((....)))..))) | -16.2 | 40.3 |
| GACGACGCGAAAGCGGTC (((..(((....)))))) | -11.5 | 47 |
| GACGAGGCGAAAGCCGTC (((..(((....)))))) | -8.76 | 51.5 |
| GACGAGGGAAACCCCGTC ((((.((....)).)))) | -31.4 | 51 |
| GACGATGCGAAAGCAGTC (((..(((....)))))) | -16.9 | 44 |
| GACGATGGAAACATTGTC (((.(((....))).))) | -35.2 | 47.1 |
| GACGATGGAAACGTCGTC (((((.(....).))))) | -35.1 | 54.5 |
| GACGCAGGAAACCGCATC ((.((.(....).)).)) | -12.4 | 28.5 |
| GACGCCCGAAAGGGAGTC (((.(((....))).))) | -32.8 | 66.7 |
| GACGCCGAAAGGCCTGTC ((((((....)))..))) | -13.5 | 35.1 |
| GACGCCGAAAGGCTAGTC ((((((....)))..))) | -18.1 | 46.8 |
| GACGCCGAAAGGCTCGTC ((((((....)))..))) | -14.5 | 50 |
| GACGCCGGAAACGACGCC (.((.((....)).)).) | -21.7 | 39.7 |
| GACGCGCCGAAAGGCGTC (((..(((....)))))) | -6.51 | 37.7 |
| GACGCGCGAAAGCGGTC (((.(((....)))))) | -14 | 55 |
| GACGCTGCGAAAGCAGTC (((..(((....)))))) | -8.26 | 37.2 |
| GACGCTGGAAACAGCACC (..((((....))))..) | -11.1 | 30 |
| GACGCTGGAAACGGCGTC (((((.(....).))))) | -44.2 | 64.9 |
| GACGGAACGAAAGTTGTC (((..(((....)))))) | -19.2 | 30.7 |
| GACGGACGAAAGTCGTC (((.(((....)))))) | -27.3 | 55.6 |
| GACGGACGAAAGTCTGTC (((.(((....))).))) | -35.3 | 60.5 |

| Sequence | folding enthalpy [1] [kcal/mol] | Tm [2] [°C] |
| --- | --- | --- |
| GACGGCCGAAAGGCGTC (((.(((....)))))) | -20.6 | 64.8 |
| GACGGCGAAAGCCCCGTC ((((((....)))..))) | -15.8 | 42.8 |
| GACGGCGAAAGCCTGGTC ((((((....)))..))) | -15.1 | 49.9 |
| GACGGCGGAAACGCCACC (..((((....))))..) | -9.98 | 26.9 |
| GACGGGACGAAAGTCGTC (((..(((....)))))) | -17.1 | 45.8 |
| GACGGGGGAAACTCCGTC (((((.(....).))))) | -37.9 | 58.1 |
| GACGGTGGAAACATCGTC ((((.((....)).)))) | -43.6 | 53.7 |
| GACGTAGGAAACCACGTC (((((.(....).))))) | -29.5 | 47.2 |
| GACGTAGGAAACTACACC (..((((....))))..) | -10.2 | 25.2 |
| GACGTAGGAAACTATGTC (((.(((....))).))) | -30 | 43.9 |
| GACGTAGGAAACTGTGTC (((..((....))..))) | -9.59 | 25.7 |
| GACGTCCCGAAAGGGGTC (((..(((....)))))) | -10.9 | 39.9 |
| GACGTCCGAAAGGAGTC (((.(((....)))))) | -24 | 49 |
| GACGTCGCGAAAGCGGTC (((..(((....)))))) | -11.5 | 39.3 |
| GACGTCGGAAACGACATC ((.((((....)))).)) | -12.7 | 37.2 |
| GACGTCGGAAACGGCGTC ((((.((....)).)))) | -46.9 | 62.3 |
| GACGTGCGAAAGCATGTC (((.(((....))).))) | -35.2 | 65.1 |
| GACGTGGCGAAAGCCGTC (((..(((....)))))) | -16.5 | 50.4 |
| GACGTGGGAAACTGCGTC ((((..(....)..)))) | -24.6 | 47.6 |
| GACGTTGGAAACAACATC ((.((((....)))).)) | -16.8 | 32.4 |
| GACGTTGGAAACGACGTC (((((.(....).))))) | -35.1 | 55.8 |
| GACTAACGAAAGTTGGTC (((.(((....))).))) | -40.4 | 51.3 |
| GACTAAGGAAACTTAGTC (((((((....))))))) | -35.1 | 52.5 |

| Sequence | folding enthalpy [1] [kcal/mol] | Tm [2] [°C] |
| --- | --- | --- |
| GACTAAGGAAACTTGGTC (((.(((....))).))) | -30.1 | 39.3 |
| GACTACCGAAAGGTGTC (((.(((....)))))) | -21.6 | 49.6 |
| GACTACGAAAGTAATGTC ((((((....)))..))) | -15.7 | 34.3 |
| GACTACGAAAGTAGCGTC ((((((....)))..))) | -12.7 | 43.8 |
| GACTAGCGAAAGCTCGTC (((.(((....))).))) | -19.1 | 48 |
| GACTAGCGAAAGCTGTC (((.(((....)))))) | -19.6 | 50.3 |
| GACTAGGAAACTAGTC ((((((....)))))) | -34 | 50.8 |
| GACTCACGAAAGTGCGTC (((.(((....))).))) | -32.8 | 50.6 |
| GACTCAGGAAACCGAGTC (((((.(....).))))) | -29.8 | 46.2 |
| GACTCCCCGAAAGGGGTC (((..(((....)))))) | -7.79 | 31.4 |
| GACTCCCGAAAGGGGGTC (((.(((....))).))) | -33.4 | 63.7 |
| GACTCCGAAAGGACTGTC ((((((....)))..))) | -15.7 | 32.7 |
| GACTCCGAAAGGAGCGTC ((((((....)))..))) | -13.4 | 49.9 |
| GACTCCGAAAGGATAGTC ((((((....)))..))) | -22.5 | 41.5 |
| GACTCCGAAAGGATCGTC ((((((....)))..))) | -23.3 | 42.1 |
| GACTCTACGAAAGTAGTC (((..(((....)))))) | -10.9 | 30.1 |
| GACTCTGGAAACAGGGTC (((.(((....))).))) | -30.7 | 49.4 |
| GACTGACCGAAAGGTGTC (((..(((....)))))) | -16.9 | 41.4 |
| GACTGACGAAAGTCGGTC (((.(((....))).))) | -37.2 | 62 |
| GACTGACGAAAGTCGTC (((.(((....)))))) | -14.2 | 52.6 |
| GACTGCCGAAAGGCCGTC (((.(((....))).))) | -25 | 53.4 |
| GACTGCGAAAGCAAGGTC ((((((....)))..))) | -15.3 | 45.1 |
